Most compounds without a hit are left out; they make up all but 2% or so of the library.
NR2E3 ag-1 = inhibitors of NR2E3-RetCOR corepressor binding, primary screen, NR2E3 agonist project, biochemical, TR-FRET, GST-NR2E3, biotin-RetCOR; hit rate 0.12% among 320,000; 1536-well; AID 2300, 2010; inhibition of corepressor binding, % at 4.78 µM;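 active = percent inhibition above the cutoff of mean plus 3 SD of all tested compounds, set per screening campaign, cut at about 20% in these data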;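 also: 0% = DMSO wells and 100% = biotin wells as full block of FRET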
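Material: NR2E3–RetCOR corepressor complex | Quantity: 1.35 nM GST-tagged NR2E3 final | Schedule: 5 h at 4 °C | Replication: Singlicate compound wells | Reagent: RetCOR corepressor, biotinylated, 7 nM | Controls: Biotin wells as high control, 0.6% DMSO wells as low control | Signal: TR-FRET, Eu(K)-anti-GST donor, streptavidin-D2 acceptor, ex 340, em 617/671 nm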
Neddyl block = inhibitors of cullin neddylation, primary screen, biochemical, TR-FRET, uHTS, NAE and Ubc12; NEDD8-conjugating enzyme Ubc12 (Homo sapiens) + NEDD8-activating enzyme E1 regulatory …; hit rate 0.58% among 360,000; AID 651699, 2012; calls only at 25 µM; in the data active = inhibition above about 36%
Target sequence (P61081 whole entry, looked up): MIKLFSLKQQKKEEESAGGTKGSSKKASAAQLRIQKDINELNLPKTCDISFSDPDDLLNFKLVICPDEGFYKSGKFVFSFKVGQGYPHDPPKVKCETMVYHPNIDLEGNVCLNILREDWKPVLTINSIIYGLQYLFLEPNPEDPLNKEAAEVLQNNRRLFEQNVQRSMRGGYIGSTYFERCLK
Target sequence (Q13564 whole entry, looked up): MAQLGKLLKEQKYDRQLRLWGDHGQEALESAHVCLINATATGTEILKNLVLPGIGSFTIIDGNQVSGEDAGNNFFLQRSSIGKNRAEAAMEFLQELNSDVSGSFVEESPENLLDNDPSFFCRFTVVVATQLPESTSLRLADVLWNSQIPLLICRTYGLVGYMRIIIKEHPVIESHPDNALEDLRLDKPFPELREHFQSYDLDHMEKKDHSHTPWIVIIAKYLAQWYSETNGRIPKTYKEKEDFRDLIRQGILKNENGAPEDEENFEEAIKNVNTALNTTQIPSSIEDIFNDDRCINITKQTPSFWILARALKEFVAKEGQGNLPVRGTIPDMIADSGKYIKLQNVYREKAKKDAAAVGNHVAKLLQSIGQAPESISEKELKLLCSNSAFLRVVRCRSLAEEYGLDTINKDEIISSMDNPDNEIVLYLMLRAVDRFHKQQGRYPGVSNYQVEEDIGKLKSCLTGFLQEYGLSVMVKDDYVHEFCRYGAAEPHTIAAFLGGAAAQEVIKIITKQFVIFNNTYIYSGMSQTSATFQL
Rev-erbA mod = modulators of Rev-erb alpha DNA binding, primary screen, biochemical, FITC-DNA, fluorescence polarization, uHTS. Rev-erbα–FITC-DNA binding, 90 min. activity, % at 10 µM. hit rate 0.79% among 370,000. AID 1259318, 2017;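 active = activity above about 14%, limit read from the data; passing the limit was not always enough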;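 also: 0% = DMSO wells with 35 nM protein and 100% = DMSO wells with 750 nM protein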
NR2E3 ag-2 = NR2E3 agonists in two-hybrid cells, primary screen, cell-based, luminescence, CHO-S, Gal4-NCOR/VP16-NR2E3. Photoreceptor-specific nuclear receptor (Homo sapiens), Q9Y5X4. luciferase. inhibition of corepressor binding, % at 3.98 µM. hit rate 0.35% among 360,000;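 active = inhibition above the mean of all tested compounds plus 3 SD, cut at about 70% in these data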;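 also: 0% = DMSO with NR2E3 transfected cells and 100% = cells lacking NR2E3 construct; higher means lower luciferase signal from less NR2E3 corepressor binding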
PG9 binder = binders of HIV-1 gp120 antibody PG9, primary screen, biochemical, TR-FRET; HIV-1 gp120 / PG9 antibody interaction; hit rate 0.43% among 360,000; TR-FRET gp120-PG9 antibody binding; inhibition, % at 6.7 µM; in the data active = inhibition above about 8.5%
NR2E3 ag conf = NR2E3 agonist confirmation in cells, cell-based, luminescence, CHO-S two-hybrid; CHO-S mammalian two-hybrid NR2E3-NCOR, luciferase luminescence; AID 624378, 2012; hit rate 51% among 2,300; inhibition, % at 3.98 µM; shares compounds with NR2E3 ag-2;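 active = average inhibition above a cutoff equal to the mean inhibition of all tested compounds plus one SD, cut at about 70% in these data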;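 also: 0% = DMSO in NR2E3 cells and 100% = DMSO in cells lacking NR2E3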
GAL4-VP16 luc = GAL4-VP16 reporter modulators, confirmation, counter-screen for NR2E3 agonist project, cell-based, luminescence, CHO-S, high throughput; hit rate 29% among 2,300; inhibition, % at 3.98 µM; CHO-S GAL4-VP16 luciferase reporter; AID 624379, 2012; shares compounds with NR2E3 ag-2;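 active = mean inhibition above a cutoff equal to the average over all tested compounds plus one standard deviation, cut at about 70% in these data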;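 also: luciferase from a UAS reporter driven by GAL4-VP16 transactivation; 0% = DMSO with VP16-transfected cells and 100% = DMSO with cells lacking VP16; higher means less reporter light so more repression of VP16 activity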
Starred values were filed as active, the others as inactive; i = inactive; nt = no result shown.

SMILES	NR2E3 ag-1	Neddyl block	Rev-erbA mod	NR2E3 ag-2	PG9 binder	NR2E3 ag conf	GAL4-VP16 luc
COc1ccc(-c2nc(C#N)c(N3CCC(C(N)=O)CC3)o2)cc1	4	nt	0	4	-3	nt	nt
Cc1cc(C(=O)COC(=O)c2ccccc2Br)c(C)n1CC1CCCO1 (centres undefined)	-1	i	2	89*	0	81*	71*
CC1(C)CC(=Cc2cc(O)ccc2[N+](=O)[O-])C(=O)c2ccccc21	nt	i	nt	98*	nt	99*	71*
O=C(NCc1cccs1)O[C@H]1CC[C@@]23CCCN2C(=O)CCC[C@H]3C1	nt	nt	-4	nt	nt	nt	nt
C=CCN1[C@H](C#N)[C@@H](c2ccc(Br)cc2)[C@H]1CO	nt	nt	-4	nt	nt	nt	nt
O=C(Nc1ccc(OC(F)F)c(Cl)c1)Nc1ccc2c(c1)OCO2	1	i	5	-10	0	nt	nt
O=c1c([N+](=O)[O-])c(Cl)c2ccccc2n1Cc1ccccc1	nt	nt	-1	nt	nt	nt	nt
COc1ccccc1Cc1c(C(C)(C)C)nc2c(C)cc(Br)cn12	nt	nt	-6	nt	1	nt	nt
S=c1[nH]ncc2ccccc12	4	i	4	-5	0	nt	nt
Cc1ccc(S(=O)(=O)Nc2cccc3cccnc23)cc1	2	nt	6	97*	0	46	5
CCOc1ccc(NC(=O)NC2CC(=O)N(c3ccc(OC)cc3)C2)cc1 (centres undefined)	1	i	0	20	-1	nt	nt
O=C1CC2(CCN(S(=O)(=O)c3ccccc3F)CC2)Oc2ccccc21	-4	i	4	-18	-2	nt	nt
CCN1C(=O)[C@@H]2[C@@H](c3ccc(-c4ccc(Cl)c(Cl)c4)c(OC)c3)N3CCC[C@@]3(C(=O)OC)[C@@H]2C1=O	-3	i	1	-12	1	nt	nt
Cc1ccc(NC(=O)Nn2cnnc2)cc1Cl	1	i	5	-23	0	nt	nt
COc1cccc(C(=O)c2sc(NC(C)C)nc2N)c1	2	i	-5	94*	1	94*	50
COc1ccc(S(=O)(=O)Nc2c(C(=O)O)[nH]c3ccc(OC)cc23)cc1	4	nt	3	3	0	nt	nt
N#Cc1cc2cc3c(cc2nc1SCC(=O)N1CCCC1)OCCO3	-1	i	nt	-82	nt	nt	nt
CSc1nc2ccc(S(=O)(=O)NC3CCCCC3)cc2s1	5	i	2	50	1	21	30
CCCN(CC1CC1)C(=S)NC(=O)c1cc(Br)ccc1Cl	nt	i	2	81*	-1	-1	8
O=C(NCc1ccccc1)N1CCN(c2ccc(Cl)c(Cl)c2)CC1	-1	i	-1	77*	0	93*	76*
COc1ccc(C(=O)Nc2ccncc2)cc1S(=O)(=O)N1CCOCC1	0	i	6	-44	1	nt	nt
C=CCNCc1ccc(OC)cc1OC	nt	nt	1	nt	nt	nt	nt
c1cc(CNc2ccc3c(c2)OCCO3)ccn1	-4	i	-6	62	-1	-4	-2
Brc1cnc2nc(SCc3nc4ccccc4[nH]3)[nH]c2c1	-3	i	-3	38	-1	nt	nt
Cc1ccc(NC(=O)NC2CC(=O)N(c3ccc4c(c3)OCCO4)C2)cc1 (centres undefined)	2	i	-2	12	-1	nt	nt
SMILES	NR2E3 ag-1	Neddyl block	Rev-erbA mod	NR2E3 ag-2	PG9 binder	NR2E3 ag conf	GAL4-VP16 luc
CC(C)C[C@@H](CN1CCCC1CN1C(=S)NC[C@@H]1Cc1ccc(O)cc1)N1C[C@H](Cc2ccccc2)N(CCc2ccccc2)C1=S (some centres undefined)	nt	i	-7	-18	0	nt	nt
CCCNC(=O)COC(=O)c1cc(-c2ccc(OC)cc2)nc2ccccc12	2	nt	-1	-43	2	nt	nt
O=C1c2ccccc2C(=O)c2c1oc(C(F)(F)F)c2C(=O)c1ccccc1	4	i	0	112*	0	98*	87*
O=C(Nc1cccc(OC(F)(F)F)c1)C1Cc2c(-c3ccc4c(c3)OCO4)ccnc2O1 (centres undefined)	nt	i	-3	81*	-1	82*	19
C[C@@H]1COc2cc(Br)ccc2S(=O)(=O)N1Cc1cn(CCC2OCCCO2)nn1	nt	nt	-1	nt	nt	nt	nt
C=CCN(CC#Cc1cccnc1)Cc1ccc(OC)cc1OC	nt	nt	-4	nt	nt	nt	nt
COc1ccc(C(=O)c2sc(NC(C)C)nc2N)cc1OC	3	i	1	59	1	37	10
Cc1cccc(N(C)S(=O)(=O)c2ccc(-c3cnc(C4CC4)o3)cc2)c1	0	i	2	37	-2	nt	nt
CC(=O)N1CC(C)Sc2ccc(S(=O)(=O)NCCc3ccc(C)cc3)cc21 (centres undefined)	3	i	-2	80*	3	74*	68
COc1ccc(NS(=O)(=O)c2ccc3c(c2)Cc2ccccc2-3)cn1	1	i	-4	85*	-1	93*	77*
COc1cc(C(O)c2nc(-c3ccc(N(C)C)cc3)cs2)ccc1F (centres undefined)	nt	i	nt	50	nt	33	42
COc1ccc(NS(=O)(=O)c2cccc(C(=O)OCC(=O)N3CCN(c4ccc(OC)cc4)CC3)c2)cc1	2	i	-3	63	-1	28	50
c1coc(-c2ccc3nncn3c2)c1	nt	i	-20	-43	1	nt	nt
CCOC(=O)c1cc2sc(C)cc2n1CC(=O)N(CC)CC	0	i	-2	-3	1	nt	nt
COc1ccc(-n2c(SCC(=O)N(CC(C)C)CC(C)C)nnc2-c2ccncc2)cc1	nt	nt	-5	nt	nt	nt	nt
COc1ccc(/C=C/c2cc(C(F)(F)F)[nH]c(=O)n2)cc1OC	4	i	-1	53	-6	64	-3
COC(=O)c1cc2c(c3c4cc(C)ccc4n(S(=O)(=O)c4ccc(C)cc4)c13)C(=O)N(Cc1ccc(N(C)C)cc1)C2	nt	nt	-8	nt	0	nt	nt

High-throughput results (PubChem)
